Only some compounds are listed: those with a hit (about 0.62% of all), similar ones and a draw of the others.
TNAP act hiacc – TNAP (human) activation, high acceptor | AID 1136 | 200,000 tested, under 10 active | purified TNAP, CDP-star luminescence, 1 M DEA, 30 min; hits give high values; 0 = EDTA background, 1 = DMSO-only activity | activation factor at 20 µM;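 active means activation factor at least 2 at 20 µM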
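Control set: EDTA negative control, DMSO positive control / Assay system: human TNAP / Quantity: TNAP 1/800 final / Evaluation: TNAP activation factor scaled between EDTA and DMSO control wells / Measured by: luminescent substrate turnover signal / Compound dosing: one dose, 20 µM / Times: 30 min enzyme reaction at room temperature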
PMI act – phosphomannose isomerase (human) activation; P34949; purified human PMI, coupled resazurin fluorescence, 20 min; hits give high values; 1 = vehicle control, 0 substrate-free wells; activation factor at 20 µM; hit rate 0.005% among 190,000; AID 1214;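 active means activation factor of 2 or more at 20 µM, relative to plate controls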
Target sequence (P34949 whole entry, looked up): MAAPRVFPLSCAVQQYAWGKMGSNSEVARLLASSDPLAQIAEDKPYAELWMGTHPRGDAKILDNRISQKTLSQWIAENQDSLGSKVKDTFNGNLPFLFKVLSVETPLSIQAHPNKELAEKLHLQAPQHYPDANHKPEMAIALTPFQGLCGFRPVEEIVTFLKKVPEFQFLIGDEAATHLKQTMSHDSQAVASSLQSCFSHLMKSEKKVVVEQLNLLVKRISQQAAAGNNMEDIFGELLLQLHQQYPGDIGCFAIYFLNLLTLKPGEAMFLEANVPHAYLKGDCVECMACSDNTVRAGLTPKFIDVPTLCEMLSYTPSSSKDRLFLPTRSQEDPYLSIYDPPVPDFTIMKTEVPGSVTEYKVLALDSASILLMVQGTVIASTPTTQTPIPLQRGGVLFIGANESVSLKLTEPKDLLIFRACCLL
TNAP inh no acc – blocks human TNAP activity with no phosphate acceptor present | P05186 | purified TNAP, CDP-star luminescence, 30 min | inhibition, % at 20 µM | hit rate 0.26% among 200,000 | AID 1012;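 active means tissue-nonspecific alkaline phosphatase inhibition above about 50% at 20 µM in the single-dose screen, limit read from the data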
PMI act satM6P – activators of human phosphomannose isomerase at near-saturating mannose 6-phosphate; coupled PMI enzyme assay, resazurin fluorescence, 20 min; hits give high values; 1 = untreated enzyme, 0 = substrate-free blank; activation factor at 20 µM; hit rate 0.34% among 190,000; AID 1216;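 active means activation factor of 2 or more at 20 µM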
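Test system: human phosphomannose isomerase with PGI, G6PDH, diaphorase coupling enzymes / Doses: 20 µM compound, 1% DMSO / Times: enzyme reaction with compound 20 min at room temperature / Measured by: Diaphorase-driven resazurin-to-resorufin fluorescence, excitation 544, emission 590 nm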
TNAP inh hiacc – inhibitors of human TNAP at high phosphate acceptor concentration | purified TNAP, CDP-star luminescence, 1 M DEA | hit rate 0.03% among 200,000 | AID 1135 | inhibition, % at 20 µM;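 active means over 50% inhibition of tissue-nonspecific alkaline phosphatase at 20 µM in the single-dose screen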
Hits are given with their value; i = inactive.

SMILES | TNAP act hiacc | PMI act | TNAP inh no acc | PMI act satM6P | TNAP inh hiacc
CC(C)CNC(=O)Cn1c(=O)c2c(ncn2CC(C)C)n(Cc2ccccc2)c1=O | i | i | i | i | i
CC1=NN(c2ccc(S(=O)(=O)O)cc2C)C(=O)C1 | i | i | i | 2.4 | i
CCn1cc(C(C)NC(=O)Nc2ccccc2C(=O)OC)c(C)n1 (centres undefined) | i | i | i | i | i
N#Cc1cc2cc3c(cc2nc1SCC(=O)OC1CCCCC1)OCO3 | i | i | i | i | i
O=C(CSc1n[nH]c(-c2ccccc2)n1)NC(=O)NCc1ccco1 | i | i | 63.2 | i | i
Cc1cc(Cl)c2ccccc2n1 | i | i | i | i | i
Cc1[nH][nH]c(=O)c1C(c1cc([N+](=O)[O-])ccc1O)c1c(C)[nH][nH]c1=O | i | i | 79 | i | 77
O=C(O)c1cccc(-n2c(-c3cnccn3)n[nH]c2=S)c1 | i | i | i | i | i
COc1ccc(NC(=O)N/C=C/c2ccco2)cc1 | i | i | i | 2.2 | i
COC(=O)C(NNc1ccc(F)cc1)(NC(=O)c1ccccc1)C(F)(F)F (centres undefined) | i | i | i | 2.9 | i
c1ccc(N2CCN(Cc3ccnc4ccccc34)CC2)cc1 | i | i | i | 2 | i
CCOC(=O)c1ccccc1-c1csc(N)n1 | i | i | i | i | i
C=CCN=c1scc(C)n1/N=C/c1ccc(O)c(O)c1 | i | i | 77.2 | i | i
CCOC(=O)c1cc2c(=O)n3ccccc3nc2n(CCOC)c1=NC(=O)c1ccncc1 | i | i | i | i | i
CCN=C1NN=C(c2cc(C)n(CCc3ccccc3)c2C)CS1 | i | i | i | 2.2 | i
O=C(c1ccc(Cl)cc1)c1c[nH]c(C(=O)NNc2ccccc2)c1 | i | i | i | 2.1 | i
COc1ccc(C2C=C(Nc3ccccc3)C(=O)N2c2ccccc2)cc1OC (centres undefined) | i | i | i | i | i
COC(=O)c1ccccc1NC(=O)CSc1n[nH]c(-c2cccnc2)n1 | i | i | 69.3 | i | i
O=C(O)c1cc(-c2ccccc2Cl)n[nH]1 | i | i | 96 | i | i
O=C(NNC(=O)c1cc2cc(Br)ccc2oc1=O)c1ccc(O)cc1 | i | i | 81.7 | i | i
CC1CN(C(=O)COC(=O)c2nn(-c3ccccc3)c(=O)c3ccccc23)CC(C)O1 (centres undefined) | i | i | i | i | i
O=C1NC2(CCC3(CC2)OCCO3)NN1c1ccc(Cl)cc1 | i | i | i | 2.7 | i
O=C(NCc1ccccc1)NC(O)C(Cl)(Cl)Cl (centres undefined) | i | i | i | i | i
COc1cc(/C=N/Nc2ccc(Cl)c(C(=O)O)c2)ccc1OC(=O)c1cccs1 | i | i | i | 2.4 | i
CCc1ccc(OCCn2cccn2)cc1 | i | i | i | i | i
SMILES | TNAP act hiacc | PMI act | TNAP inh no acc | PMI act satM6P | TNAP inh hiacc
NS(=O)(=O)c1cccnc1Nc1c(Cl)cccc1Cl | i | i | 58.2 | i | 52.0
Nc1ccc(CN2CCOCC2)cc1 | i | i | i | i | i
O=C(Nc1ccccc1)Nc1ccc(F)cc1F | i | i | i | i | i
COC(=O)C(NNc1ccccc1C)(NC(=O)c1ccc(F)cc1)C(F)(F)F (centres undefined) | i | i | i | 2.2 | i
O=C(c1n[nH]c2c1CCCC2)n1ccnc1 | i | i | 70 | i | i
O=C(N/N=C/c1ccncc1)c1ccccc1 | i | i | i | i | i
O=C(CSc1nc(-c2ccccc2)nn1C(=O)c1ccccc1)Nc1cccc([N+](=O)[O-])c1 | i | i | 54.0 | i | i
CC1(C)CC(CCC(=O)NC(=S)Nc2ccccc2Cl)C(=O)O1 (centres undefined) | i | i | i | i | i
CNc1sc(C(=O)c2ccccc2F)c(N)c1-c1nc2ccccc2s1 | i | i | i | 2 | i
O=C(O)CC(NC(=O)OCc1ccccc1)c1ccccc1 (centres undefined) | i | i | i | i | i
COC(=O)c1ccc2c(=O)n(-c3ccc(OC)cc3)c(=S)[nH]c2c1 | i | i | i | i | i
COc1cc(/C=N/Nc2ccccc2)ccc1OC(=O)c1cccs1 | i | i | i | 2.2 | i
CC(=O)n1nc(-c2cccnc2)nc1NCc1cccs1 | i | i | 57 | i | i
COCCCn1cc(C(=O)c2cc(OC)ccc2OCC(=O)N2CCCCC2C)cc(C#N)c1=O (centres undefined) | i | i | i | i | i
CCc1ccc(C(=O)CSc2n[nH]c(-c3ccncc3)n2)cc1 | i | i | i | i | i
Cc1cc(=O)n(CCCO)c(O)c1C#N | i | i | i | i | i
S=C1NC2=C(CCC/C2=C\c2ccccc2)C(c2ccccc2)N1 (centres undefined) | i | i | i | 2.4 | i
O=C(O)c1cccc(CSc2n[nH]c(-c3ccc(Cl)cc3Cl)n2)c1 | i | i | 95.9 | i | i
CCOC(=O)Cc1cc(=O)n2[nH]c(-c3ccc(Cl)cc3)cc2n1 | i | i | i | i | i
CC1(C)C(CSc2nc3ccccc3[nH]2)C1(Cl)Cl (centres undefined) | i | i | i | i | i
COc1ccc(-c2[nH]ncc2CN(C)C(C)c2cccs2)c(F)c1 (centres undefined) | i | i | i | i | i
COc1ccc(C(=O)N2CCc3ccccc32)cc1 | i | i | i | i | i
CCCC(=O)n1nc(-c2cccnc2)nc1NCc1cccs1 | i | i | i | i | i
CC(=O)CSc1nc2cc3c(cc2cc1C#N)OCCO3 | i | i | i | 2 | i
Cc1cc(NC(=O)CSc2nnc(C)n2-c2ccccc2C)no1 | i | i | i | i | i
SMILES | TNAP act hiacc | PMI act | TNAP inh no acc | PMI act satM6P | TNAP inh hiacc
CCCSc1nc2cc(C)c(C)cc2n1CC(O)CO (centres undefined) | i | i | i | i | i
COc1ccc(CNC(=O)C2(C)Cc3ccccc3C(=O)O2)cc1 (centres undefined) | i | i | i | i | i
C/C(=N\Nc1nc(C)c(C)s1)c1ccc([N+](=O)[O-])cc1 | i | i | i | i | i
O=C(CSc1n[nH]c(-c2ccccc2)n1)c1ccccc1 | i | i | 56.5 | i | i
CCCSc1nc2cc(C)c(C)cc2n1CC(C)O (centres undefined) | i | i | i | 2.3 | i
NC(=S)c1cc2cc(Br)ccc2oc1=O | i | i | i | i | i
